Screens as filed in PubChem.
The list is not random: actives were taken first. Their share in the collection is about 2.3%.
Diaphorase inh = diaphorase inhibition or chemical oxidation counter-screen | diaphorase resazurin-to-resorufin fluorescence, NADH, 16 min; bacterial (C. kluyveri) enzyme, not human | AID 1217 | 190,000 tested, 0.69% active | inhibition, % at 20 µM;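 active = primary screen inhibition at 20 µM above a set limit, cut at about 50% in these data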;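 also: plate controls were DMSO with full reaction for no effect and wells lacking NADH for full effect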
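Assay system: diaphorase enzyme from Clostridium kluyveri; Input: enzyme working solution with 0.14 U/mL diaphorase; Timing: 16 min at room temperature; Technique: resorufin fluorescence, excitation 544 nm, emission 590 nm; Benchmarks: positive control minus NADH, DMSO neutral control.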
FLuc inh counter = Photinus pyralis luciferase inhibition counter-screen | inhibition, % at 10 µM | AID 1006 | 200,000 tested, 1.5% active | P08659 | ATPLite firefly luciferase biochemical luminescence, 10 min;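 active = inhibition above about 50% when tested at 10 µM, limit read from the data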
Target sequence (P08659 whole entry, looked up): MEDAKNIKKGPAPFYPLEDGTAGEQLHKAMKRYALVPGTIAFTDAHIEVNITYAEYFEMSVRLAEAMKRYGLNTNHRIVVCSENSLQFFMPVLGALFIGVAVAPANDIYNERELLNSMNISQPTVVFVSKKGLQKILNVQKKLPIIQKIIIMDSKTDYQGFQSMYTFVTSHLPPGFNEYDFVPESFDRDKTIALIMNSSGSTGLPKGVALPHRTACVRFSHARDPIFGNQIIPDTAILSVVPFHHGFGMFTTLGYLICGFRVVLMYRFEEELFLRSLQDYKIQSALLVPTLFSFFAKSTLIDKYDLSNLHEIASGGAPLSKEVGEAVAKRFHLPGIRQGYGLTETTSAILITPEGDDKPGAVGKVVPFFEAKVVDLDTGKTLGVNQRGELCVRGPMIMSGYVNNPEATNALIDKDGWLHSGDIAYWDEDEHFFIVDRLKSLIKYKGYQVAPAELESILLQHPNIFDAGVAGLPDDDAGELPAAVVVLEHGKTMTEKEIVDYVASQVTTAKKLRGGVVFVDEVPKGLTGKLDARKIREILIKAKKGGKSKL
G6PDH counter = inhibits Leuconostoc G6PDH, flagging false hits in G6PDH-based assays. Purified L. mesenteroides G6PDH, diaphorase/resazurin coupled fluorescence, 45 min. inhibition, % at 5 µM. 200,000 tested, 0.12% active. AID 1020; in the data active = inhibition above about 50%
FLuc act counter = firefly luciferase counter-screen for stimulation assays; P08659; ATPlite luciferase biochemical, luminescence, 10 min; 0 = ATP-free wells, 1 = DMSO control; activation factor at 10 µM; 200,000 tested, under 10 active; AID 1027;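 active = luciferase activation factor, scaled between plate controls, of at least 2 with compound at 10 µM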
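System: cell-free luciferase reagent; medium: PBS as buffer for the ATP substrate; doses: test compounds dosed from 2 mM stocks in 100% DMSO; incubation: 10 min, room temperature; measured by: luminescence from luciferase reaction; read-out: luciferase activation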
Diaph act CS = diaphorase activation or chemical reduction counter-screen | AID 1229 | 190,000 tested, 0.005% active | activation factor at 20 µM | Diaphorase/resazurin coupled assay, resorufin fluorescence, 16 min; stronger effect = higher value; 1 = vehicle wells, 0 = NADH-free wells;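 active = diaphorase activity raised at least twofold by the compound at 20 µM; inactive = activation factor below 2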
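Material: bacterial diaphorase enzyme (C. kluyveri); amount: enzyme 0.07 U/mL final; reagent: NADH substrate 0.114 mM plus resazurin dye 0.1 mM, final; doses: single compound dose of 20 µM, 1% DMSO final; timing: 16 min enzyme reaction, ambient temperature; measured by: fluorescence of resorufin, 544 nm excitation, 590 nm emission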
An asterisk follows results filed as active.

SMILES	Diaphorase inh	FLuc inh counter	G6PDH counter	FLuc act counter	Diaph act CS
CC12CC(NC(=O)N1c1cccc(C(=O)NCc3ccccc3)c1)c1ccccc1O2 (configuration not stated)	10	-2	12	1	0.9
Cc1cc(N)n2nc(-c3ccccc3)cc2n1	-6	91*	-1	0.1	1.1
Cc1cc(-c2nc3ccccc3[nH]2)ccc1N	2	72*	1	0.3	1
COc1ccc(-c2cc(=O)c3cc(OC)ccc3o2)cc1	4	78*	-4	0.2	1
O=C(Nc1ccc(Cc2ccncc2)cc1)c1ccc(Cl)c([N+](=O)[O-])c1	2	76*	10	0.2	1
Cc1ccc(OCCSc2nc(NC(C)C)nc(NC(C)C)n2)cc1	21	-3	2	1	0.8
Cc1ccc(C(=O)Nc2nc3ccc(S(C)(=O)=O)cc3s2)o1	8	74*	1	0.3	0.9
CCOc1ccc(C(Nc2cccnc2)c2cc(Cl)c3cccnc3c2O)cc1 (configuration not stated)	30	-2	28	1	0.7
O=C1C(C2=C(O)c3ccccc3C2=O)=Nc2ccccc21	10	30	56*	0.7	0.9
CCN=c1scc(C)n1/N=C/c1cc(Br)c(O)c(Br)c1	25	7	-5	0.9	0.8
CCn1c(=O)c(-[n+]2ccccc2)c(O)c2ccccc21	53*	-8	-14	1.1	0.5
Cc1ccc(NC(=O)C2C3C=CC4(CN(Cc5cccnc5)C(=O)C24)O3)cc1F (configuration not stated)	16	-4	1	1	0.8
COc1cccc(N/C=C/C(=O)c2ccc(Cl)cc2)c1	12	83*	0	0.2	0.9
Nc1cc(C(=O)O)c(Oc2ccc(Cl)cc2Cl)cc1C(=O)O	0	-1	0	1	1
Cc1cc(N2CCOCC2)ccc1/C=C1/SC(=O)NC1=O	13	21	8	0.8	0.9
COc1ccc(OC)c(NC(=O)c2nc3ccccc3s2)c1	6	1	0	1	0.9
CN(C)c1ccc(/C=C(\Cl)c2nc3ccccc3s2)cc1	5	64*	-21	0.4	1
Cc1c(C(=O)O)cnc2cc(-c3ccc(Cl)cc3)nn12	12	56*	-12	0.4	0.9
N#C/C(=C\c1ccc(OC(=O)c2ccc(Cl)s2)cc1)c1nc2ccccc2[nH]1	20	-1	4	1	0.8
O=C(c1ccccc1C(=O)N(c1ccccc1)c1ccccc1)N1CCCCC1	22	-7	0	1.1	0.8
O=C(/C=C/c1ccc2c(c1)OCO2)c1ccc(F)cc1	8	48	5	0.5	0.9
O=c1cc(CSc2ccccc2)[nH]c(=S)[nH]1	40	0	-3	1	0.6
O=C(Nc1ccc(-c2nc3ccccc3[nH]2)cc1)c1ccco1	12	58*	-49	0.4	0.9
O=C(/C=C/c1ccccc1Cl)Nc1cccc(S(=O)(=O)NC2=NCCCCC2)c1	32	71*	0	0.3	0.7
CCOc1ccccc1C(=O)NN1C(=O)C2CCCCC2C1=O (configuration not stated)	3	-4	-5	1	1
SMILES	Diaphorase inh	FLuc inh counter	G6PDH counter	FLuc act counter	Diaph act CS
Clc1ccccc1Nc1nnc(-c2ccncc2)s1	11	82*	12	0.2	0.9
COc1cc(OC)c(OC)cc1CN1CCN(Cc2ccc(SC)cc2)CC1	0	-5	0	1	1
C(#CC12CC3CC(CC(C3)C1)C2)CN1CCOCC1	8	-4	2	1	0.9
Cc1onc(-c2ccccc2Cl)c1C(=O)OCC(=O)N1CCCc2ccccc21	19	-9	0	1.1	0.8
CCc1ccc2c(c1)c(N=NC1=NC(=O)CS1)c(O)n2C	84*	-4	-4	1	0.2
O=C(CSc1nnc(-c2ccccc2)c(-c2ccccc2)n1)NC1CCS(=O)(=O)C1 (configuration not stated)	0	-10	4	1.1	1
O=c1c2ccccc2cnn1-c1ccc2ccccc2c1	10	64*	-2	0.4	0.9
CN(CC(=O)Nc1cccc2ccccc12)C(=O)/C=C/c1cccs1	7	-1	1	1	0.9
COc1ccc(CCn2c(C)cc(C(=O)CCl)c2C)cc1OC	7	-11	7	1.1	0.9
CCOC(=O)c1c(NC(=O)CSc2nnc3c(Cl)cc(Cl)cn23)sc2c1CCC2	69*	4	-20	1	0.3
COc1ccc(C(=O)Nc2cc(OC)cc(OC)c2)cc1	8	66*	1	0.3	0.9
COc1ccc(/C=N/Nc2cc(N(C)C)nc(N(C)C)n2)cc1	33	-2	48	1	0.7
N#Cc1cnn(-c2nc3sc4c(c3c(=O)[nH]2)CCCC4)c1N	7	60*	-52	0.4	0.9
C/C(=N\NC(=O)C1=NNC(=O)C1C)c1cccs1 (configuration not stated)	6	11	-2	0.9	0.9
CCc1ccc2[nH]c(=O)c(C(c3nnnn3CC3CCCO3)N3CCN4CCCC4C3)cc2c1 (configuration not stated)	11	-1	0	1	0.9
Cc1cc2cc(C(c3nnnn3Cc3ccco3)N3CCc4ccccc43)c(=O)[nH]c2cc1C (configuration not stated)	83*	-5	23	1.1	0.2
Cc1ccc(C(=O)c2coc3c2C(=O)C(=O)c2ccccc2-3)cc1	58*	-2	58*	1	0.4
CCNc1nc(NCC)n2c(SC(C(=O)Nc3cc(Cl)cc(Cl)c3)c3ccccc3)nnc2n1 (configuration not stated)	-4	-3	4	1	1
Cc1cccc(/C(N)=N/OC(=O)c2ccc3c(c2)OCO3)c1	17	97*	2	0	0.8
COc1ccc2nc(/N=C\N(C)C)sc2c1	8	16	3	0.8	0.9
CN1CCc2nc(NC(=O)c3cccc(S(=O)(=O)N4CCc5ccccc54)c3)sc2C1	2	1	1	1	1
C[C@@H]1C=C(C(=O)N2CCN(C)CC2)O[C@H](OCc2ccc(CO)cc2)C1	68*	-4	8	1	0.3
CC(C)(C)C(=O)Nc1ccc(-c2nc3ccccc3c(=O)o2)cc1	7	96*	10	0	0.9
CN1CCC2(CC1)N=C(c1ccc(F)cc1)C(=S)N2C(=O)c1ccc(C(C)(C)C)cc1	-2	-4	14	1	1
O=C1CCC(CCC(=O)N2CCCC(C(=O)c3cccc(C(F)(F)F)c3)C2)=NN1 (configuration not stated)	-1	-4	6	1	1
SMILES	Diaphorase inh	FLuc inh counter	G6PDH counter	FLuc act counter	Diaph act CS
CN(c1cccc(NC(=O)COc2ccc(Cl)cc2Cl)c1)S(C)(=O)=O	8	69*	7	0.3	0.9
O=C1/C(=C/c2cccs2)COc2ccccc21	8	71*	-12	0.3	0.9
COCCCNC(=O)COC(=O)c1ccc(-c2nc3ccccc3s2)s1	0	25	-4	0.8	1
Fc1ccc2nc(Nc3nc4cc5c(cc4s3)OCO5)sc2c1	1	5	16	1	1
O=S(=O)(Nc1nc2ccccc2nc1Nc1ccc2c(c1)OCO2)c1ccc(F)cc1	20	-11	-13	1.1	0.8
CC[n+]1c(C)sc2cc(C)ccc21	54*	-3	8	1	0.5
